Measurements collected from several papers.
Lines come from different studies, so protocols differ.
Effect on: microbial growth

| Structure (SMILES) | organism | technique | strain | time | MIC |
| --- | --- | --- | --- | --- | --- |
| CC1(C)S[C@@H]2[C@H](NC(=O)[C@H](N)c3ccc(O)cc3)C(=O)N2[C@H]1C(=O)O | Acinetobacter baumannii | broth dilution | ATCCBAA1605 |  | > 64 µg/mL |
| O=C1O[C@H]2[C@@H]3OC(=O)c4cc(O)c(O)c(O)c4-c4c(O)c(O)c5oc(=O)c6c(c(O)c(O)c7oc(=O)c4c5c76)-c4c(cc(O)c(O)c4O)C(=O)OC[C@H]3OC(O)[C@@H]2OC(=O)c2cc(O)c(O)c(O)c2-c2c1cc(O)c(O)c2O (mixture of isomers) | Streptococcus gordonii | broth dilution |  | 24 h | 100 µg/mL |
| CC[C@H]1OC(=O)[C@H](C)[C@@H](O[C@H]2C[C@@](C)(OC)[C@@H](O)[C@H](C)O2)[C@H](C)[C@@H](O[C@@H]2O[C@H](C)C[C@H](N(C)C)[C@H]2O)[C@](C)(O)C[C@@H](C)CN(C)[C@H](C)[C@@H](O)[C@]1(C)O | Acinetobacter baumannii | broth dilution | ATCCBAA1605 |  | 16 µg/mL |
| CCCCCCC#Cc1cncc(-c2nnc(SCc3cc(C(F)(F)F)cc(C(F)(F)F)c3)n2CCCN)c1 | Acinetobacter baumannii | broth dilution | ATCC17978 |  | 32 µg/mL |
| C[C@@H]1O[C@@H](OC[C@H]2O[C@@H](Oc3c(-c4ccc(O)c(O)c4)oc4cc(O)cc(O)c4c3=O)[C@H](O)[C@@H](O)[C@@H]2O)[C@H](O)[C@H](O)[C@H]1O | Streptococcus gordonii | broth dilution |  | 24 h | 200 µg/mL |
| CC1(C)S[C@@H]2[C@H](NC(=O)[C@H](N)c3ccccc3)C(=O)N2[C@H]1C(=O)O | Acinetobacter baumannii | broth dilution | ATCC19606 |  | > 64 µg/mL |
| CCCCCCC#Cc1cncc(-c2nnc(SCc3ccc([N+](=O)[O-])cc3)n2CCCN)c1 | Acinetobacter baumannii | broth dilution | ATCC17978 |  | 64 µg/mL |
| O=c1oc2c(O)c(O)cc3c(=O)oc4c(O)c(O)cc1c4c23 | Streptococcus gordonii | broth dilution |  | 24 h | 100 µg/mL |
| CNC(C)C1CCC(N)C(OC2C(N)CC(N)C(OC3OCC(C)(O)C(NC)C3O)C2O)O1 (stereo not shown) | Proteus mirabilis | broth dilution |  |  | 2 µg/mL |
| CCCCCCCCCCCC[N+](C)(C)Cc1ccccc1 | Acinetobacter baumannii |  | ATCC17978 |  | 63 µM |
